Test system: HEK-293T
Test: Multiplex assay against HEK293T;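 for Population Tubulin-Different-Phenotype (%): share of the cells with healthy nuclei that show this phenotype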
Format: toxicity, cell-based
Details: human
Method in brief: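 Cells were classed with CellPathfinder machine-learning gating, first as Hoechst high-intensity objects or normal cells, then (normal cells) as healthy, pyknosed or fragmented nuclei, and finally (pyknosed cells) as mitotic or apoptotic. Staining of live cells at seeding used Hoechst33342, BioTracker Green Microtubule Cytoskeleton Dye, MitoTracker Red and Annexin V Alexa Fluor 680, with imaging on a CQ1 microscope at 37°C and 5% CO2 after compound addition. Tubulin, mitochondrial-mass and membrane-permeability phenotypes are per cents of healthy-nucleus cells.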

[1] = 12 h, 1 µM, compound concentration 1 uM, replicate 1
[2] = 12 h, 1 µM, compound concentration 1 uM, replicate 2
[3] = 12 h, 10 µM, compound concentration 10 uM, replicate 1
[4] = 12 h, 10 µM, compound concentration 10 uM, replicate 2
[5] = 24 h, 1 µM, compound concentration 1 uM, replicate 1
[6] = 24 h, 1 µM, compound concentration 1 uM, replicate 2
[7] = 24 h, 10 µM, compound concentration 10 uM, replicate 1
[8] = 24 h, 10 µM, compound concentration 10 uM, replicate 2
[9] = 48 h, 1 µM, compound concentration 1 uM, replicate 1
[10] = 48 h, 1 µM, compound concentration 1 uM, replicate 2
[11] = 48 h, 10 µM, compound concentration 10 uM, replicate 1
[12] = 48 h, 10 µM, compound concentration 10 uM, replicate 2

SMILES: C=CC(=O)Nc1cc(-n2c(=O)ccc3cnc4ccc(-c5ccc(NS(C)(=O)=O)cc5)cc4c32)ccc1C
- Population Apoptotic (%) [1]: 44%
- Population Fragmented Nuclei (%) [1]: 15%
- Population Healthy Nuclei (%) [1]: 22%
- Population Hoechst High Intensity Objects (%) [1]: 22%
- Population Membrane Permeable-Phenotype (%) [1]: 0%
- Population Mitochondria Different-Phenotype (%) [1]: 76%
- Population Mitotic Cells (%) [1]: 55%
- Population Normal (%) [1]: 77%
- Population Pyknosed Nuclei (%) [1]: 62%
- Population Tubulin-Different-Phenotype (%) [1]: 50%
- Total Cell Count [1]: 174
- Population Apoptotic (%) [2]: 13%
- Population Fragmented Nuclei (%) [2]: 13%
- Population Healthy Nuclei (%) [2]: 35%
- Population Hoechst High Intensity Objects (%) [2]: 5%
- Population Membrane Permeable-Phenotype (%) [2]: 17%
- Population Mitochondria Different-Phenotype (%) [2]: 15%
- Population Mitotic Cells (%) [2]: 86%
- Population Normal (%) [2]: 94%
- Population Pyknosed Nuclei (%) [2]: 50%
- Population Tubulin-Different-Phenotype (%) [2]: 26%
- Total Cell Count [2]: 171
- Population Apoptotic (%) [3]: 50%
- Population Fragmented Nuclei (%) [3]: 20%
- Population Healthy Nuclei (%) [3]: 19%
- Population Hoechst High Intensity Objects (%) [3]: 16%
- Population Membrane Permeable-Phenotype (%) [3]: 0%
- Population Mitochondria Different-Phenotype (%) [3]: 86%
- Population Mitotic Cells (%) [3]: 50%
- Population Normal (%) [3]: 83%
- Population Pyknosed Nuclei (%) [3]: 60%
- Population Tubulin-Different-Phenotype (%) [3]: 63%
- Total Cell Count [3]: 184
- Population Apoptotic (%) [4]: 13%
- Population Fragmented Nuclei (%) [4]: 0%
- Population Healthy Nuclei (%) [4]: 40%
- Population Hoechst High Intensity Objects (%) [4]: 8%
- Population Membrane Permeable-Phenotype (%) [4]: 9%
- Population Mitochondria Different-Phenotype (%) [4]: 34%
- Population Mitotic Cells (%) [4]: 86%
- Population Normal (%) [4]: 91%
- Population Pyknosed Nuclei (%) [4]: 58%
- Population Tubulin-Different-Phenotype (%) [4]: 42%
- Total Cell Count [4]: 204
- Population Apoptotic (%) [5]: 42%
- Population Fragmented Nuclei (%) [5]: 15%
- Population Healthy Nuclei (%) [5]: 28%
- Population Hoechst High Intensity Objects (%) [5]: 19%
- Population Membrane Permeable-Phenotype (%) [5]: 15%
- Population Mitochondria Different-Phenotype (%) [5]: 62%
- Population Mitotic Cells (%) [5]: 57%
- Population Normal (%) [5]: 80%
- Population Pyknosed Nuclei (%) [5]: 55%
- Population Tubulin-Different-Phenotype (%) [5]: 57%
- Total Cell Count [5]: 173
- Population Apoptotic (%) [6]: 11%
- Population Fragmented Nuclei (%) [6]: 9%
- Population Healthy Nuclei (%) [6]: 58%
- Population Hoechst High Intensity Objects (%) [6]: 3%
- Population Membrane Permeable-Phenotype (%) [6]: 11%
- Population Mitochondria Different-Phenotype (%) [6]: 16%
- Population Mitotic Cells (%) [6]: 88%
- Population Normal (%) [6]: 96%
- Population Pyknosed Nuclei (%) [6]: 31%
- Population Tubulin-Different-Phenotype (%) [6]: 32%
- Total Cell Count [6]: 199
- Population Apoptotic (%) [7]: 48%
- Population Fragmented Nuclei (%) [7]: 19%
- Population Healthy Nuclei (%) [7]: 22%
- Population Hoechst High Intensity Objects (%) [7]: 13%
- Population Membrane Permeable-Phenotype (%) [7]: 0%
- Population Mitochondria Different-Phenotype (%) [7]: 78%
- Population Mitotic Cells (%) [7]: 51%
- Population Normal (%) [7]: 86%
- Population Pyknosed Nuclei (%) [7]: 58%
- Population Tubulin-Different-Phenotype (%) [7]: 59%
- Total Cell Count [7]: 194
- Population Apoptotic (%) [8]: 25%
- Population Fragmented Nuclei (%) [8]: 4%
- Population Healthy Nuclei (%) [8]: 56%
- Population Hoechst High Intensity Objects (%) [8]: 2%
- Population Membrane Permeable-Phenotype (%) [8]: 7%
- Population Mitochondria Different-Phenotype (%) [8]: 30%
- Population Mitotic Cells (%) [8]: 74%
- Population Normal (%) [8]: 97%
- Population Pyknosed Nuclei (%) [8]: 39%
- Population Tubulin-Different-Phenotype (%) [8]: 57%
- Total Cell Count [8]: 228
- Population Apoptotic (%) [9]: 45%
- Population Fragmented Nuclei (%) [9]: 21%
- Population Healthy Nuclei (%) [9]: 17%
- Population Hoechst High Intensity Objects (%) [9]: 23%
- Population Membrane Permeable-Phenotype (%) [9]: 3%
- Population Mitochondria Different-Phenotype (%) [9]: 40%
- Population Mitotic Cells (%) [9]: 54%
- Population Normal (%) [9]: 76%
- Population Pyknosed Nuclei (%) [9]: 60%
- Population Tubulin-Different-Phenotype (%) [9]: 33%
- Total Cell Count [9]: 204
- Population Apoptotic (%) [10]: 9%
- Population Fragmented Nuclei (%) [10]: 7%
- Population Healthy Nuclei (%) [10]: 81%
- Population Hoechst High Intensity Objects (%) [10]: 6%
- Population Membrane Permeable-Phenotype (%) [10]: 10%
- Population Mitochondria Different-Phenotype (%) [10]: 4%
- Population Mitotic Cells (%) [10]: 90%
- Population Normal (%) [10]: 93%
- Population Pyknosed Nuclei (%) [10]: 10%
- Population Tubulin-Different-Phenotype (%) [10]: 22%
- Total Cell Count [10]: 321
- Population Apoptotic (%) [11]: 52%
- Population Fragmented Nuclei (%) [11]: 24%
- Population Healthy Nuclei (%) [11]: 18%
- Population Hoechst High Intensity Objects (%) [11]: 18%
- Population Membrane Permeable-Phenotype (%) [11]: 16%
- Population Mitochondria Different-Phenotype (%) [11]: 29%
- Population Mitotic Cells (%) [11]: 47%
- Population Normal (%) [11]: 81%
- Population Pyknosed Nuclei (%) [11]: 56%
- Population Tubulin-Different-Phenotype (%) [11]: 45%
- Total Cell Count [11]: 204
- Population Apoptotic (%) [12]: 17%
- Population Fragmented Nuclei (%) [12]: 5%
- Population Healthy Nuclei (%) [12]: 79%
- Population Hoechst High Intensity Objects (%) [12]: 3%
- Population Membrane Permeable-Phenotype (%) [12]: 8%
- Population Mitochondria Different-Phenotype (%) [12]: 6%
- Population Mitotic Cells (%) [12]: 82%
- Population Normal (%) [12]: 96%
- Population Pyknosed Nuclei (%) [12]: 15%
- Population Tubulin-Different-Phenotype (%) [12]: 27%
- Total Cell Count [12]: 457

From ChEMBL document CHEMBL4689842, “EUbOPEN Chemogenomics Library wave 1” (2021)
